Screening data deposited in PubChem BioAssay by several laboratories.
Myeloid diff 2: compounds promoting myeloid differentiation | ER-HoxA9 myeloid progenitors, lysozyme-GFP differentiation, flow cytometry | calls only at 10 µM | 360,000 tested, 1% active | AID 624256;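 active means normalized GFP-positive differentiation at or above the plate's own cutoff, the solvent-only control mean plus 3 SD; inconclusive means no clear call, values can overlap the other calls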;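 further: cells exposed to compound for four days before flow analysis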
Xi reactivation: reactivates the inactive X chromosome in mouse fibroblasts; XiGFP mouse fibroblasts, % GFP-positive cells imaging, 3 d; cells co-treated with 5-aza-dC sensitizer; scaled so ellipticine positive control = 100%; activation, % at 7.58 µM; AID 743238; 360,000 tested, 0.055% active;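 active means mean normalized replicate activation at least 10% and every replicate at or above 10%; inconclusive means only one of the two criteria met; inactive means mean below 10% and not all replicates reach 10%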;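 further: 0% = median of on-plate neutral control wells and 100% = ellipticine 6 µM median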
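Material: SV40-immortalized XiGFP fibroblast cells, line 68-5-11 | Buffer or medium: DMEM containing 5-aza-dC | Dosing: One concentration, pinned | Times: 3 d treatment, 15 min room-temperature fixation | Controls: Ellipticine 6 µM positive control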
ABCB6 inh MLPCN: blocks the human ABCB6 transporter. K562-ABCB6 porphyrin accumulation, flow cytometry, 1 h; active compounds read low. fluorescence ratio to DMSO, % at 10 µM. 360,000 tested, 0.19% active. AID 602162;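 active means fluorescence ratio to DMSO below 75%, the collection mean minus 3 SD; inconclusive means too few cells collected in the well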;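 further: signal is porphyrin accumulated inside mitochondria; 100% equals median channel fluorescence of DMSO control wells; lower ratio means ABCB6 inhibition with less porphyrin fluorescence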
Target sequence (Q9NP58 whole entry, looked up): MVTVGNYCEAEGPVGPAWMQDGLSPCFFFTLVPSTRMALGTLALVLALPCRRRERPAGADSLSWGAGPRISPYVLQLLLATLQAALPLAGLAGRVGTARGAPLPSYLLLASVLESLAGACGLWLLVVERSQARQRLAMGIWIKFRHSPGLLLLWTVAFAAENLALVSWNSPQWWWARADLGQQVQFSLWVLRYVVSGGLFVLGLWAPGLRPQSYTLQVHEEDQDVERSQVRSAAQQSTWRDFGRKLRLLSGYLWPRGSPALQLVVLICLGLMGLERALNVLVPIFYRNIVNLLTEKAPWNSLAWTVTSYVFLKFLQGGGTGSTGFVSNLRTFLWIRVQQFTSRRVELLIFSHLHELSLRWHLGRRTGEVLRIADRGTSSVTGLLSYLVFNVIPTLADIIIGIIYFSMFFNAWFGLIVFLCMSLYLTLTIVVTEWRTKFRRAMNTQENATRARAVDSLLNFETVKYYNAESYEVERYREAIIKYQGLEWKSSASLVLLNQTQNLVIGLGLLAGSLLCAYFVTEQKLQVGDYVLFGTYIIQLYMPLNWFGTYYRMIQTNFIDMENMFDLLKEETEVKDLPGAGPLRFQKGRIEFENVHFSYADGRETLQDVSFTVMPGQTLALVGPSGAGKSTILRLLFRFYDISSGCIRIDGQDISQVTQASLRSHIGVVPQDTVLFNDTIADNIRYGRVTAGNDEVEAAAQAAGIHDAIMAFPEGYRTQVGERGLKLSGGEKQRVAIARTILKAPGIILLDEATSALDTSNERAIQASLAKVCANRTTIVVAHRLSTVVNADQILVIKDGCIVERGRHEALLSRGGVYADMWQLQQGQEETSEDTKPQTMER
Myeloid diff: myeloid differentiation induction; ER-HoxA9 myeloid progenitors, GFP/Mac1 double-positive flow; calls only; 2,300 tested, 2% active; shares compounds with Myeloid diff 2;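 active means share of green or green-and-red cells above 9 and 9% in run 1 or 4 and 3% in run 2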
GFP autofluor: compound fluorescence in myeloid differentiation counter-screen; shares compounds with Myeloid diff 2; AID 651707; 2,300 tested, 7.4% active; fluorescence response, % (test concentration not listed); ER-HoxA9 myeloid progenitors, no estrogen, GFP autofluorescence flow cytometry; vehicle wells 0%, positive control 100%;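 active means over 5% cells positive for green fluorescent reporter, or over 2% positive for both it and APC stain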;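 further: range taken on the double positive population between DMSO and positive control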
The depositor's hits bear a star; i = inactive; u = inconclusive; x = not tested or not shown; + = active, no number. The sample as a whole holds a higher share of hits than the screen did.

SMILES | Myeloid diff 2 | Xi reactivation | ABCB6 inh MLPCN | Myeloid diff | GFP autofluor
O=C1c2ccccc2[C@@H]2CC(O)C(O)CCN12 (stereo not given in full) | i | 0 | 96 | x | x
CC(C)NC(=O)N(C)C[C@@H]1Oc2c(NC(=O)CCCCCC(=O)Nc3ccccc3N)cccc2C(=O)N([C@@H](C)CO)C[C@H]1C | x | 0 | x | x | x
CCCCN1C(=O)C(=O)N(c2ccccc2)C1=S | i | 0 | 99 | x | x
O=[N+]([O-])c1cc(-c2ccc(C(=S)N3CCOCC3)o2)ccc1Cl | + | 0 | 102 | i | 0
C[C@H]1CN([C@@H](C)CO)C(=O)Cc2cc(NC(=O)CCCN(C)C)ccc2O[C@H]1CN(C)S(=O)(=O)c1ccccc1 | x | -1 | x | x | x
O=C(O)[C@@H]1[C@H]2C[C@H]3c4[nH]c5ccccc5c4CCN3C[C@@H]2CC[C@@H]1O | i | 0 | 108 | x | x
COc1cccc(C(=O)Nc2ncc3c(n2)CC(c2ccc(OC)cc2OC)CC3=O)c1 (stereo not given) | i | x | 105 | i | 0
Cc1cccc(NC(=S)N(CCCN2CCOCC2)Cc2cn(C)c3ccccc23)c1 | i | x | 97 | x | x
CO[C@@H]1CN(C)C(=O)c2cc(NS(C)(=O)=O)ccc2OC[C@H](C)N(CC2CC2)C[C@H]1C | x | 0 | x | x | x
CCn1c(=O)c(C(=O)NC(C)c2ccccc2)c(O)c2ccccc21 (stereo not given) | + | 0 | 121 | i | 0
O=S(=O)(c1ccccc1)c1nc(-c2ccco2)oc1NCc1cccnc1 | + | x | 98 | i | 0
Cc1nc(SCC(=O)c2cc3ccccc3oc2=O)c(C#N)c(-c2ccccc2)c1C(=O)Nc1ccccc1 | i | 0 | 101 | i | 0
COc1ccc(-c2sc3ccccc3c2-c2ccc(O)cc2)cc1 | i | 0 | 95 | x | x
N#C/C(=N/O)c1nc(-c2ccc(F)cc2)cs1 | i | 0 | 102 | x | x
CCOc1cc(C)nc(NCc2ccccc2)n1 | + | x | 88 | i | 4
CCC(=O)Nc1ccc2c(c1)C(=O)N(C)C[C@@H](OC)[C@H](C)CN(C(=O)C1CC1)[C@H](C)CO2 | x | 1 | x | x | x
O=C(C[C@H]1C[C@H]2c3cc(NC(=O)c4ccc5c(c4)OCO5)ccc3O[C@H]2[C@@H](CO)O1)NCCc1ccccc1 | x | 0 | x | x | x
O=C(CSc1nc2ccccc2n1CC(=O)N1CCCC1)N1CCN(C(=O)c2ccco2)CC1 | i | x | 98 | i | 0
CC(C)NC(=O)N[C@@H]1CC[C@H](CC(=O)NCc2ccc(Oc3ccccc3)cc2)O[C@H]1CO | x | -1 | x | x | x
COCC#Cc1ccc([C@H]2[C@H]3CN(C(=O)CN4CCOCC4)CC(=O)N3[C@H]2CO)cc1 | x | 0 | x | x | x
COc1cccc(C#Cc2cnc3c(c2)C(=O)N([C@@H](C)CO)C[C@@H](C)[C@@H](CN(C)C(=O)C2CC2)O3)c1 | x | 0 | x | x | x
Cc1nn(C(=O)c2ccc([N+](=O)[O-])cc2)c(C)c1Br | + | 0 | 98 | i | 0
COC(=O)c1c(NC(=O)C2Cc3ccccc3C(=O)O2)sc2c1CCCC2 (stereo not given) | i | 0 | 95 | x | x
COc1ccc2c3c([nH]c2c1)[C@@H](CO)N(C(=O)C1CCCC1)CC31CCN(C(=O)NC(C)C)CC1 | x | 1 | x | x | x
COc1ccccc1OCCCCCc1c(C)n[nH]c1C | i | x | 96 | x | x
SMILES | Myeloid diff 2 | Xi reactivation | ABCB6 inh MLPCN | Myeloid diff | GFP autofluor
NC(=O)CC(NC(=O)c1ccccc1)c1ccc(NCc2ccc(F)cc2)c([N+](=O)[O-])c1 (stereo not given) | + | 0 | 102 | i | 0
CN(C)CCCNC(=O)C[C@H]1CC[C@@H](NC(=O)Cc2cccnc2)[C@H](CO)O1 | x | 1 | x | x | x
CN(C)CCN(C(=O)c1ccccc1Cl)c1nc2c(Cl)cccc2s1 | + | 0 | 99 | i | 1
N#Cc1c(NC(=O)c2ccccc2)sc2c1CCC2 | x | x | 97 | x | x
CC1C=NC(S(=O)(=O)N2CC[C@H]3[C@@H](CO)N(C)c4ccc(C5=CCCCC5)cc4[C@H]32)=N1 (stereo not given in full) | x | 0 | x | x | x
COc1ccccc1CNS(=O)(=O)c1cc(C)ccc1OC | i | x | 103 | x | x
COc1cccc(-c2cnc3c(c2)C(=O)N([C@H](C)CO)C[C@H](C)[C@@H](CN(C)C(=O)CN(C)C)O3)c1 | x | 0 | x | x | x
O=C(c1ccc(F)cc1)N1CC(=O)N2[C@@H](CO)[C@H](c3ccc(C#CC4CCCCC4)cc3)[C@@H]2C1 | x | 0 | x | x | x
O=C(NCC(=O)N(c1cccnc1)C(C(=O)NC1CCCCC1)c1cccnc1)c1ccco1 (stereo not given) | i | x | 93 | x | x
CCCNC(=O)N1CC2(CN(C(=O)C3CCCC3)C2)c2c([nH]c3cc(OC)ccc23)[C@@H]1CO | x | 1 | x | x | x
CCOC(=O)C1CCCN(C(=O)c2cn(CC)c3ccc(S(=O)(=O)N4CCCC4)cc3c2=O)C1 (stereo not given) | i | x | 92 | x | x
Cc1noc(C)c1S(=O)(=O)N(C)C[C@@H]1OCCCC[C@@H](C)Oc2ccc(NC(=O)Nc3cccc4ccccc34)cc2C(=O)N([C@H](C)CO)C[C@H]1C | x | 0 | x | x | x
C/C(=N\NC(=O)C1CCCN(S(=O)(=O)c2ccccc2)C1)c1ccccn1 (stereo not given) | x | x | 98 | i | 1
CCN1CCN(c2ccc(S(=O)(=O)N3CCCCC3)cc2NC(=O)/C=C/c2ccc(OC(F)F)cc2)CC1 | i | 0 | 94 | i | 0
CC(C)c1nc(CNC(=O)CC2C(=O)NCCN2Cc2ccccc2)cs1 (stereo not given) | i | 0 | 477 | i | 0
O=c1cc(-c2ccc(O)cc2)oc2c(O)c(O)c(O)c(O)c12 | i | x | 93 | i | 1
Cc1cccc(NC(=O)[C@H](Cc2c[nH]c3ccccc23)NC(=O)[C@@H]2Cc3ccccc3CN2)c1 | i | x | 99 | x | x
CCOP(=O)(OCC)C(NC(=O)Nc1ccc(Cl)cc1)C(N)=O (stereo not given) | i | 0 | 104 | x | x
Cc1oc(-c2ccccc2F)nc1CS(=O)(=O)CC(=O)NCCN(C)C1CCCCC1 | i | 0 | 98 | i | 0
COc1ccc(NC(=O)N(C)C[C@@H]2Oc3ccc(NS(C)(=O)=O)cc3CC(=O)N([C@H](C)CO)C[C@@H]2C)cc1 | x | 0 | x | x | x
C[C@@H]1CN([C@@H](C)CO)C(=O)c2cc(NC(=O)C3CCCCC3)ccc2O[C@@H](C)CCCCO[C@H]1CN(C)Cc1ccc2c(c1)OCO2 | x | 3 | x | x | x
Cc1noc(C)c1NC(=O)Nc1ccc2c(c1)C(=O)N([C@@H](C)CO)C[C@@H](C)[C@@H](CN(C)S(=O)(=O)c1ccc(F)cc1)OCCCC[C@@H](C)O2 | x | 0 | x | x | x
CN(Cc1nc(-c2cnccn2)no1)CC1(c2ccccc2)CC1(C)C (stereo not given) | i | 0 | 98 | x | x
Cc1ccc(C(=O)/C=C/c2ccccc2)o1 | i | x | 103 | x | x
CCOc1ccc(/C(O)=C2/C(=O)C(=O)N(c3nc(C)c(C)s3)C2c2ccco2)cc1 (stereo not given) | i | x | 109 | i | 9.0*
